Data reported in ChEMBL document CHEMBL1122233, “Antihypertensive 9-substituted 1-oxa-4,9-diazaspiro[5.5]undecan-3-ones” (J Med Chem, 1983).

How the values were obtained:
[1] = test system: Rattus norvegicus; assay: Percentage fall in systolic blood pressure after 4 hours at 25 mg/kg given perorally; type: functional, Artery; conditions: route oral
Method in brief: (§1)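 Male Okamoto-Aoki spontaneously hypertensive rats, trained, in groups of four matched for mean systolic pressure; five treated groups and one vehicle control run concurrently. Oral dosing in water (solution or suspension, 0.1 mL/10 g) on two consecutive mornings. On day 2, rats were restrained at 30.0 ± 1.0 °C and tail-cuff systolic pressure recorded at 1–4 h; percent fall versus control, 1-tail t test, p ≤ 0.05.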

[2] = test system: Rattus norvegicus; assay: (§2) Percentage fall in systolic blood pressure after 2 hours at 25 mg/kg given perorally; type: functional, organism-based; design: dose 25 mg/kg; conditions: Artery; method in brief: as §1
[3] = test system: Rattus norvegicus; assay: Percentage fall in systolic blood pressure after 3 hours at 25 mg/kg given perorally; type: functional, Artery; conditions: route oral; method in brief: as §1
[4] = test system: Rattus norvegicus; assay: (§3) Percentage fall in systolic blood pressure after 1 hr at 25 mg/kg given perorally; type: functional, Artery; conditions: route oral; method in brief: as §1
[5] = test system: Rattus norvegicus; assay: (§4) Percentage fall in systolic blood pressure after 3 hr at 25 mg/kg given perorally; type: functional, Artery; conditions: route oral; method in brief: as §1
[6] = test system: Rattus norvegicus; assay: Percentage fall in systolic blood pressure after 2 hr at 25 mg/kg given perorally; type: functional, Artery; conditions: route oral; method in brief: as §1
[7] = test system: Rattus norvegicus; assay: (§5) Percentage fall in systolic blood pressure after 1 hr at 12.5 mg/kg given perorally; type: functional, organism-based; design: dose 12.5 mg/kg; conditions: Artery; method in brief: as §1
[8] = test system: Rattus norvegicus; assay: (§6) Percentage fall in systolic blood pressure after 2 hr at 12.5 mg/kg given perorally; type: functional, organism-based; design: dose 12.5 mg/kg; conditions: Artery; method in brief: as §1
[9] = test system: Rattus norvegicus; assay: Percentage fall in systolic blood pressure after 4 hr at 12.5 mg/kg given perorally; type: functional, Artery; conditions: route oral; method in brief: as §1
[10] = test system: Rattus norvegicus; assay: Percentage fall in systolic blood pressure after 4 hr at 25 mg/kg given perorally; type: functional, Artery; conditions: route oral; method in brief: as §1
[11] = test system: Rattus norvegicus; assay: Percentage fall in systolic blood pressure after 3 hr at 12.5 mg/kg given perorally; type: functional, organism-based; design: dose 12.5 mg/kg; conditions: Artery; method in brief: as §1
[12] = test system: Rattus norvegicus; assay: Percentage fall in systolic blood pressure after 3 hours at 50 mg/kg given perorally; type: functional, organism-based; design: dose 50 mg/kg; conditions: Artery
Method in brief: (§7)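 Male Okamoto-Aoki SHR, four per group, with a concurrent vehicle control group. Oral dosing in water (0.1 mL/10 g) on two consecutive mornings. After the day-2 dose, rats were restrained in a 30 °C chamber. Tail-cuff systolic pressure was taken at 1-4 h from four traces per rat. Result is % decrease versus control mean, by 1-tailed t test, p ≤ 0.05.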

[13] = test system: Rattus norvegicus; assay: Percentage fall in systolic blood pressure after 1 hr at 50 mg/kg given perorally; type: functional, organism-based; design: dose 50 mg/kg; conditions: Artery; method in brief: as §1
[14] = test system: Rattus norvegicus; assay: Percentage fall in systolic blood pressure after 2 hours at 50 mg/kg given perorally; type: functional, organism-based; design: dose 50 mg/kg; conditions: Artery; method in brief: as §7
[15] = test system: Rattus norvegicus; assay: Percentage fall in systolic blood pressure after 4 hours at 50 mg/kg given perorally; type: functional, organism-based; design: dose 50 mg/kg; conditions: Artery; method in brief: as §1
[16] = test system: Rattus norvegicus; assay: as §3; type: functional, organism-based; design: dose 25 mg/kg; conditions: Artery; method in brief: as §1
[17] = test system: Rattus norvegicus; assay: as §4; type: functional, organism-based; design: dose 25 mg/kg; conditions: Artery; method in brief: as §1
[18] = test system: Rattus norvegicus; assay: as §5; type: functional, Artery; conditions: route oral; method in brief: as §7
[19] = test system: Rattus norvegicus; assay: as §6; type: functional, Artery; conditions: route oral; method in brief: as §1
[20] = test system: Rattus norvegicus; assay: as §2; type: functional, Artery; conditions: route oral; method in brief: as §1

O=C1COC2(CCN(CCc3ccc(O)cc3)CC2)CN1
Decrease in SBP [1]: 21% | Decrease in SBP [2]: Not significant | Decrease in SBP [3]: 11% | Decrease in SBP [4]: 13%

O=C1COC2(CCN(CCCC(=O)c3ccc(F)cc3)CC2)CN1
Decrease in SBP [5]: 29% | Decrease in SBP [6]: 33% | Decrease in SBP [7]: Not significant | Decrease in SBP [8]: Not significant | Decrease in SBP [9]: 18% | Decrease in SBP [4]: 50% | Decrease in SBP [10]: 30% | Decrease in SBP [11]: Not significant

O=C1COC2(CCN(CC(O)c3ccccc3)CC2)CN1 (stereo not given)
Decrease in SBP [12]: Not significant | Decrease in SBP [13]: Not significant | Decrease in SBP [14]: Not significant | Decrease in SBP [15]: Not significant

O=C1COC2(CCN(CC(O)C3COc4ccccc4O3)CC2)CN1c1ccccc1 (stereo not given)
Decrease in SBP [6]: 25% | Decrease in SBP [16]: Not significant | Decrease in SBP [17]: Not significant | Decrease in SBP [10]: 16%

CN1CC2(CCN(CC(O)C3COc4ccccc4O3)CC2)OCC1=O (stereo in doubt; 61)
Decrease in SBP ([5]; 25 mg/kg): 40% | Decrease in SBP [18]: 25% | Decrease in SBP ([6]; 25 mg/kg): 36% | Decrease in SBP [19]: 22% | Decrease in SBP [9]: 19% | Decrease in SBP [10]: 40%

O=C1COC2(CCN(CCc3c[nH]c4ccccc34)CC2)CN1c1cccc(F)c1
Decrease in SBP [1]: 18% | Decrease in SBP [20]: 31% | Decrease in SBP [3]: 22% | Decrease in SBP [4]: 29%
